Hits are enriched below; roughly 5% of the tested compounds scored in any of these assays.
T cruzi repl: inhibitors of intracellular T. cruzi growth, primary screen, luminescence, NIH3T3 host cells; T. cruzi beta-gal in NIH3T3, 90 h; AID 1885, 2009; 1.4% of 300,000 active; inhibition, % (no concentration beside the values);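 active means mean inhibition across valid replicates above about 55%, limit read from the data; inconclusive means mean below that limit but half or more replicates reach it; inactive means mean below it, under half of replicates reach it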;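 further: signal also drops with host cell toxicity which is not excluded here; 0% = plate median of DMSO wells and 100% = zero luminescence signal; higher percent means less beta-gal luminescence so fewer parasites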
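System: NIH/3T3 fibroblasts plus reporter T. cruzi. Medium: DMEM plus 2% FBS. Probe or stimulus: 5000 reporter trypomastigotes per well. Compound: single 50 nL compound addition per well in DMSO. Incubation: co-culture of at least 90 h after 3 h attachment. Detection: GalScreen β-gal luminescence, detergent lysis, 60 min. Evaluation: parasite load inhibition, %.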
CSC inhib: cancer stem cell viability inhibitors, primary screen, luminescence; cancer stem cell-like cells viability; inhibition, % at 7.5 µM; 1.1% of 300,000 active; in the data active means inhibition above about 75%; inconclusive means no clear call, values can overlap the other calls; tested in HMLE shEcad cells
UPR XBP1 act: activators of adaptive XBP1 UPR arm, primary screen, cell-based, CHO-XBP1 luciferase reporter, luminescence, uHTS; IRE1-XBP1 UPR activation; percent of tunicamycin response, DMSO as zero; activation, % at 20 µM; 0.33% of 330,000 active;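 active means versus positive control, 20 µM dose yields 30% or more activation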;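 further: 100% = tunicamycin at 10 µg/mL and 0% = DMSO only wells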
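Material: CHO-XBP1 cells stably carrying IRE1-XBP1-driven luciferase reporter | Medium: F12 with 10% serum | Compound dosing: 20 µM single concentration, DMSO 1% | Incubation: Overnight seeding at 37 °C, 6 h compound treatment at 37 °C | Detection: Steady-Glo luminescence read | Read-out basis: % activation of reporter signal versus tunicamycin and DMSO controls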
Mdm2-MdmX inh: inhibitors of human Mdm2-MdmX association, primary screen, cell-based, luminescence, split luciferase, SaOS-2, uHTS; inhibition, % at 8 µM; SaOS-2 split-luciferase Mdm2/MdmX complementation; 3% of 330,000 active; Protein Mdm4 (Homo sapiens) + E3 ubiquitin-protein ligase Mdm2 (Homo sapiens), …;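 active means inhibition of at least 50% at 8 µM in the primary screen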
UPR CHOP act: activators of apoptotic CHOP UPR arm, primary screen, cell-based, CHO-CHOP luciferase reporter, luminescence, uHTS; 0.34% of 330,000 active; UPR activation; percent of tunicamycin response over DMSO baseline; activation, % at 10 µM; AID 449763, 2010;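 active means at 10 µM dose, activation of 40% or more, normalized to positive control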;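 further: 100% = tunicamycin at 10 µg/mL and 0% = DMSO alone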
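Dosing – one dose, 10 µM in 0.5% DMSO · System – CHO-CHOP cells, stable luciferase reporter of PERK-eIF2a-CHOP signalling · Input – 500 cells/well · Control set – tunicamycin 10 µg/mL final as positive, DMSO-only wells as negative · Timing – 6 h compound treatment, 37 °C · Measure – % activation vs tunicamycin · Technique – luminescence read with Steady-Glo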
Beta apoptosis: inhibitors of cytokine-induced beta cell apoptosis, primary screen, luminescence; INS-1E cytokine-induced death, ATP luminescence, 48 h; percent of positive-control rescue, neutral wells zero; AID 435005, 2010; protection from apoptosis, % (concentration not given with the values); 0.8% of 300,000 active;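 active means Every replicate reaches about 75%, or at least half do and their mean reaches it too, limit read from the data; inconclusive means At least half of replicates reach the limit but their mean does not; inactive means Under half of replicates reach the limit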;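 further: 0% = cytokine-treated negative control wells and 100% = positive control rescue; higher means more ATP so stronger rescue from cytokine killing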
* marks the source's active call; other numbers are inactive results; ? = inconclusive; · = no result shown.

SMILES | T cruzi repl | CSC inhib | UPR XBP1 act | Mdm2-MdmX inh | UPR CHOP act | Beta apoptosis
N#CCSc1n[nH]c2nc3c(c(=O)n12)C1(CCCC1)Cc1ccccc1-3 | -4 | 22 | 3 | 0 | -1 | -9
CC(=O)C1=C(C)NC(SCC(=O)c2cc(Cl)ccc2Cl)=C(C#N)C1c1ccco1 (centres undefined) | 17 | · | 3 | 32 | 4 | ·
CC(=O)Oc1ccc2c(=O)c(-c3nc4ccccc4s3)coc2c1 | -10 | 84* | -4 | -84 | -4 | -1
CNCCCOc1ccc(Cl)cc1C(C)(C)C | 55* | 26 | 0 | 42 | -1 | ·
COc1ccc(C(=O)c2nccc3cc(OC)c(OC)cc23)cc1OC | · | 3 | 3 | 9 | -2 | -8
COc1cccc(C(=O)C2CCCN(Cc3ccc(OC)c(Cn4cncn4)c3)C2)c1 (centres undefined) | 58* | -1 | -2 | -13 | 1 | -3
CCOc1ccccc1CN1CCCC(CNC(=O)Cc2ccc(OC)cc2)C1 (centres undefined) | 59* | 1 | -6 | -83 | 0 | -4
CSc1ccccc1NC(=O)CSc1cccc[n+]1[O-] | · | -11 | -2 | 0 | 1 | -5
COC(=O)CN(C)C(=O)c1ccccc1OC1CCN(S(C)(=O)=O)CC1 | -9 | 2 | -3 | 1 | 0 | 7
Cc1ccc(C2NC(=O)NC3=C2CCc2ccccc23)cc1 (centres undefined) | · | -2 | -5 | 8 | -2 | -4
Cc1nc2ccc(CN(C)c3ccc(C(=O)N[C@@H](CCC(=O)O)C(=O)O)s3)cc2c(=O)[nH]1 | 48 | 75* | · | · | · | -2
Cc1occc1C(=O)Nc1nnc(C(F)(F)F)s1 | -11 | 2 | 1 | -11 | 2 | 22
N=c1c2c(-c3ccccc3)c(-c3ccccc3)n(Cc3ccco3)c2ncn1CCCn1ccnc1 | 64* | 38 | · | · | · | 6
O=C(Nc1ccc(-c2nc3ccccc3o2)cc1)c1ccc(N2CCOCC2)c([N+](=O)[O-])c1 | 57* | 7 | -6 | 34 | -6 | 99*
COc1ccc(CNc2ccc(Cl)cc2)cc1Cn1ccnc1 | 59* | 66 | -1 | -15 | 2 | 6
O=c1[nH]c(=O)n(Cc2ccco2)c2c1C(C(F)(F)F)(C(F)(F)F)N=C(C1CCCCC1)N2 | 4 | -20 | -2 | 5 | -3 | 7
O=c1cc(N=Nc2ccc(Cl)cc2)[nH]c(=O)[nH]1 | 35 | 116* | · | · | · | 10
O=C(COc1ccccc1-c1ccccc1)N/N=C/c1ccc2ccccc2c1 | 13 | 100* | · | · | · | 97*
Cc1nc2c(-c3ccccc3)c(C)nn2c(C)c1CCC(=O)NCc1ccco1 | · | 2 | -3 | -11 | -1 | 3
O=c1nc(N/N=C/c2ccccn2)cn[nH]1 | -20 | 82* | -1 | 11 | -4 | 61
C=CCOc1c(/C=N\NC(N)=O)cccc1OC | · | 0 | 0 | 12 | 0 | -3
O=S(=O)(NCC(c1cccnc1)N1CCc2ccccc2C1)c1ccccc1 (centres undefined) | 23 | 0 | -2 | 1 | 1 | -3
O=C(Cc1cccs1)Nc1cccc(-c2nnc(-c3ccco3)o2)c1 | 24 | -21 | -3 | -17 | 2 | ·
CCOC(=O)COc1ccc(S(=O)(=O)N2CCN(c3ccccc3)CC2)cc1 | 0 | 1 | -2 | 16 | 2 | 6
N=c1c2c(-c3ccccc3)c(-c3ccccc3)oc2ncn1CCN1CCOCC1 | 44 | 16 | 1 | 27 | -1 | ·
SMILES | T cruzi repl | CSC inhib | UPR XBP1 act | Mdm2-MdmX inh | UPR CHOP act | Beta apoptosis
CCCCn1c2c(c(=N)c3ccccc31)CCC2 | 21 | 3 | 0 | 27 | 1 | 46
O=S(=O)(NCC(c1cccnc1)N1CCN(Cc2ccccc2)CC1)c1ccc(F)cc1 (centres undefined) | 47 | 4 | 0 | -2 | 2 | 2
Cc1c([N+](=O)[O-])c(C(=O)NC2CCCCC2)nn1C | 7 | -11 | -3 | 3 | 0 | -1
CC(C)c1ccc(NC(=O)CSc2ncccc2C(=O)Oc2cccc([N+](=O)[O-])c2)cc1 | -5 | 1 | -2 | -16 | 3 | 0
CCN(CC)C1=CC(=[N+]2CCCC2)CC(C)(C)C1 | 64* | 13 | -2 | 18 | 2 | 46
CN(C)CCN(Cc1ccco1)C(=O)c1cc2c(Cl)nc3ccccc3c2s1 | 63* | -12 | 8 | 21 | 1 | -7
CCCCCCCCCC(=O)N/N=C(\C)c1cccnc1 | 62* | 13 | -2 | -9 | -1 | 2
O=C(OC(c1ccccc1)c1nccc2ccccc12)c1cc([N+](=O)[O-])cc([N+](=O)[O-])c1 (centres undefined) | 58* | -2 | -2 | 20 | 1 | 19
CCOc1ccc2nc(NC(=O)C3CCCN(S(=O)(=O)c4cccs4)C3)sc2c1 (centres undefined) | 61* | · | -2 | 15 | 1 | 4
COc1cc(C(=O)NCCC(C)C)ccc1OCc1ccc(Cl)cc1Cl | 70* | -15 | -3 | 18 | 1 | 18
COCCN(C(=O)Cc1cccs1)C(C(=O)NCc1ccc(OC)cc1)c1ccc(OC)cc1 (centres undefined) | 23 | · | -4 | -4 | -2 | ·
COc1ccc(C(=O)Nc2ccc(OCC(F)(F)C(F)F)c(C(F)(F)F)c2)cc1OC | 48 | 92* | -2 | 24 | 4 | 11
CCOC(=O)C1CCCN(Cc2ccc(O)c(OC)c2)C1 (centres undefined) | 58* | 0 | 3 | 12 | -1 | -8
O=C(/C=C/c1ccc2c(c1)OCO2)Nc1nc(-c2ccccc2)cs1 | 14 | 99* | 2 | 24 | 3 | ·
COc1ccc(C2C(Oc3ccccc3)C(=O)N2c2cc(C)ccc2C)cc1OC (centres undefined) | 60* | 11 | 1 | -30 | 1 | 2
Cc1ccc(NC(=O)N2CCCC2C(=O)Nc2nnc(C(C)C)s2)cc1 (centres undefined) | -8 | · | 3 | 0 | 1 | -6
O=C(N/N=C/c1ccc(O)c(O)c1)c1cccc(S(=O)(=O)N2CCCCC2)c1 | -17 | 10 | 1 | -3 | 0 | -1
O=C(NC(=S)NCc1cccnc1)c1ccccc1F | 1 | · | -3 | 20 | 2 | -3
COc1cc2c(cc1OC)CN(C(C)C(=O)Nc1ccc(NC(C)=O)cc1)CC2 (centres undefined) | -6 | -4 | 0 | -6 | 0 | -6
Cn1c(C(=O)N2CCCC(Nc3ccc(F)cc3)C2)cc2ccccc21 (centres undefined) | -20 | 17 | -1 | 15 | -2 | 3
Cn1c(=O)c2c(n(Cc3ccccc3)c1=O)NC(=O)C2CC(=O)NCc1cccc(Cl)c1 (centres undefined) | -74 | -10 | -4 | -1 | 0 | -1

Screens (PubChem BioAssay)
